Compound activity (PubChem)
Rows were chosen to be rich in hits. Some 4.1% of all compounds tested hit in one or more screens of this group.
TbMetRS inhib = Trypanosoma brucei MetRS inhibition | actives 0.4% (n = 360,000) | AID 624268 | purified T. brucei MetRS, ATP depletion, Kinase-Glo luminescence | inhibition, % at 11.9 µM;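 active = inhibition above a per-plate cutoff of the control wells' mean inhibition plus 3 SD, cut at about 5.5% in these data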
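Dosing: 11.9 µM single point; system: parasite MetRS enzyme; technique: luminescence of leftover ATP; times: 15 min enzyme-compound preincubation, 2 h reaction, 10 min detection, 25 °C; replicates: each compound tested once; read-out basis: percent inhibition relative to median high and low control wells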
H9c2 TAG inh = reduces triacylglycerol accumulation in H9c2 cells; Nile Red lipid (TAG) fluorescence; cells loaded with 200 µM oleic acid; inhibition, % at 12.5 µM; actives 0.66% (n = 230,000); AID 651582;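 active = pattern-corrected inhibition of lipid staining of at least 50% with the nuclear-stain viability signal not falling by more than 50%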
Efflux pump mplx = antifungal efflux pump inhibition, Nile Red retention. actives 0.44% (n = 330,000). S. cerevisiae Candida pump triplex. inhibition, % at 10 µM;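 active = plate passing quality check with inhibition over a set limit, or well fluorescence over plate mean plus 4 SD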;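 note: Nile Red retained in pooled yeast measured as flow cytometry median fluorescence; higher means more Nile Red kept so more efflux inhibition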
SMARCA2 act = activators of SMARCA2 function. MG213 cells, MMTV-luciferase reporter, dexamethasone, overnight. activation, % at 9.1 µM. actives 1% (n = 370,000). AID 652017; in the data active = activation above about 7.8%
AHR activator = human AHR activation | P35869 | AHR-responsive luciferase reporter cells, luminescence | activation, % at 5 µM | actives 2.5% (n = 320,000) | AID 2796; in the data active = activation above about 47%
Target sequence (P35869 whole entry, looked up): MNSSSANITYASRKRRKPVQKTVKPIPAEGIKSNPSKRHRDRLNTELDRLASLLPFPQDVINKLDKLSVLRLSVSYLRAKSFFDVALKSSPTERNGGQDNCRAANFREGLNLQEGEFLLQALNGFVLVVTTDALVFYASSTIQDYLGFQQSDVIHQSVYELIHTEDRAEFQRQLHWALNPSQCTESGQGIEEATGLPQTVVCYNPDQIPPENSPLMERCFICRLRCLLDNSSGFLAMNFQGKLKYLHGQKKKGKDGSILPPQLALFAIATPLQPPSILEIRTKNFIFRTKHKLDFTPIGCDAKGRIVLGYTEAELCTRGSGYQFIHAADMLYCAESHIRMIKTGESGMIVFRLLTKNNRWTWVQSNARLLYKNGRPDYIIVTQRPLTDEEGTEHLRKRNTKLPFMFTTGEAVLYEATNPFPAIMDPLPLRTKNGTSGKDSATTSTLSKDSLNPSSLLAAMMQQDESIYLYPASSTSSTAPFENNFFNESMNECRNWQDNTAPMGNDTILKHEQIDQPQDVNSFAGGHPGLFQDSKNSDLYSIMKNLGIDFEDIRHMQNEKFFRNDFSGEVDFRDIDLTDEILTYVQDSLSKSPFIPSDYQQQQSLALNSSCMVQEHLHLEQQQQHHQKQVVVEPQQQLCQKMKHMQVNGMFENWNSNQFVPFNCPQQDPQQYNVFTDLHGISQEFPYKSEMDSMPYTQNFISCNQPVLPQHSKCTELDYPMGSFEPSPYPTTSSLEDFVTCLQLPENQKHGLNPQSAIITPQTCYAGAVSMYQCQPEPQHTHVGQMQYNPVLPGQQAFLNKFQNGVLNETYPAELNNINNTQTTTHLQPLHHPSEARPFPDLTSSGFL
Hits are given with their value; - = inactive; . = no result shown; ! = not confirmed by another sample.

SMILES | TbMetRS inhib | H9c2 TAG inh | Efflux pump mplx | SMARCA2 act | AHR activator
CCOC(=O)c1ccc(NC(=O)c2ccc(NS(C)(=O)=O)cc2)cc1 | - | . | - | - | -
Cc1nc2cc(N3CCCCC3)c(NC(=O)c3cccnc3)cc2c(=O)n1Cc1ccccc1 | - | - | - | - | 49.5
COc1ccc(N2CCN(C(=O)c3ccc(-c4nc5ccccc5s4)o3)CC2)cc1 | - | - | - | - | 69.2
Cc1cc(C=C(C#N)C#N)c(C)n1-c1ccccc1 | - | - | - | - | -
C=CCNC(=S)Nc1sc2c(c1C(N)=O)CCCC2 | - | - | - | - | 58.4
CCOc1ccc(S(=O)(=O)/N=C(/Nc2ccc(C(C)=O)cc2)c2ccccc2)cc1 | - | - | - | - | 65
O=C(N[C@H](C(=O)N1CCC[C@H]1C(=O)NC1CCCC1)c1ccccc1)C1CC1 | . | . | . | - | .
CCCc1c(Cc2cccc(F)c2)ncn1CCc1ccccc1OC | . | . | . | - | .
COc1ccc(-c2cc(-c3ccc(OC)c(OC)c3)n[nH]2)c(O)c1 | - | . | - | - | -
Cc1cc(C)c2c(N)c(C(=O)Nc3nccs3)sc2n1 | - | - | - | - | 71
CCCn1c(=N)c(C(=O)NC2CCCC2)cc2c(=O)n3cccc(C)c3nc21 | - | - | - | - | 57
COC(=O)C1CN(CCO)CCS(=O)(=O)N1Cc1cn(Cc2ccccc2Br)nn1 (centres undefined) | . | . | . | - | .
COC(=O)[C@]12C[C@H](CC(=O)N3CCN(C(=O)c4ccco4)CC3)C(=O)N(CCc3ccc(OC)c(OC)c3)C1=C[C@H](COCc1ccccc1)O[C@@H]2C | . | . | . | - | .
NC(=O)N1N=C2/C(=C/c3ccccc3)CCCC2C1c1ccccc1 (centres undefined) | - | . | - | - | 59
Cc1sc2nc(-c3cccnc3)[nH]c(=O)c2c1-c1ccccc1 | - | - | - | - | 63
COc1ccc(-c2noc(CSc3nnc(Cc4ccccc4)n3-c3ccc(Cl)cc3)n2)cc1 | - | . | - | - | -
COc1cc(/C=C/c2ccc3cccc(O)c3n2)cc(OC)c1OC | - | . | - | - | -
Cc1ccc(NCCC(=O)c2cccs2)cc1C | - | - | - | - | 48
CC1CCCN(C(=O)Nc2ccc([N+](=O)[O-])cc2)C1 (centres undefined) | . | . | . | - | .
O=c1c2ccccc2nc(SCCN2CCOCC2)n1CCc1ccccc1 | - | - | - | - | 52
Cn1c(=S)n(/N=C/c2ccc3c(c2)OCO3)c2ccccc21 | - | - | - | - | 58
N#Cc1ccc(NC(=O)c2nc(-c3ccccc3)n(-c3ccccc3)n2)cc1 | - | . | - | - | -
Cc1c(C)c2c(C)nn(-c3ccccc3)c2[nH]c1=O | - | - | - | - | 96
O=C(/C=C/c1ccc(F)cc1)OCC(=O)c1ccc[nH]1 | - | - | - | - | -
COc1ccc(/C=N/NC(=S)Nc2cc(C(F)(F)F)ccc2Cl)cc1 | - | - | - | - | 54.3
SMILES | TbMetRS inhib | H9c2 TAG inh | Efflux pump mplx | SMARCA2 act | AHR activator
Cc1ccccc1C(=O)n1ccc2ccc(-c3ccc4ccn(Cc5ccccc5)c4c3)cc21 | . | . | . | - | .
CCOc1ccc(-n2c(SCC(=O)Nc3ccc(Oc4ccccc4)cc3)nnc2-c2ccncc2)cc1 | . | . | . | - | .
CC(C)C[C@@H](CNCC(=O)[C@H](Cc1c[nH]c2ccccc12)NC(=O)c1[nH]cnc1C(=O)N[C@@H](C)CN)NC(=O)c1nc[nH]c1C(=O)N[C@@H](CC(=O)O)C(=O)O | 11 | - | . | - | .
Cn1ccsc1=NC(=O)c1ccccc1OC(F)F | - | - | - | - | 71.3
Nc1[nH]c(C(=O)c2ccc(Br)cc2)c(-c2cccc3ccccc23)c1C(=O)NCCc1c[nH]c2ccccc12 | . | . | . | - | .
CCCN1CCS(=O)(=O)N(Cc2cn(Cc3ccc(C)cc3)nn2)C(C(=O)OC)C1 (centres undefined) | . | . | . | - | .
COc1ccc(NC(=O)/C=C/c2ccccc2[N+](=O)[O-])c(OC)c1 | - | . | - | - | 77
C#CCN1CC(N(C)CCCO)CS1(=O)=O (centres undefined) | . | . | . | - | .
O=C1/C(=C\c2cccnc2)Sc2ccccc21 | - | . | - | - | 53
Cc1ccccc1NCC(=O)N/N=C/c1c[nH]c2ccccc12 | - | - | - | - | 62.2
c1ccc(CNc2nc3ccccc3n3cnnc23)cc1 | - | - | - | - | -
COC(=O)c1cc(OC)c(OC)cc1NCC(=O)Nc1ccc(OC)c(OC)c1 | - | . | - | - | 72
O=C(Nc1nc2ccccc2s1)c1cccc(N2C(=O)CCC2=O)c1 | - | - | - | - | -
Cc1ccccc1CN1[C@@H](C)[C@H](c2ccccc2)Oc2cccc(NCC(C)C)c2S1(=O)=O | . | . | . | - | .
COc1ccccc1Nc1nc(-c2sc(NC(=O)c3ccco3)nc2C)cs1 | - | - | - | - | 79
Cc1ccccc1CNC(=S)OC1CCC12CCC(c1ccccc1)CC2 (centres undefined) | . | . | . | - | .
C#CCn1cc(Cl)cc(C(=O)Nc2ccccc2)c1=O | - | . | - | - | 62
COC(=O)C1=C(C)N(C)C(=NCc2ccccc2C(F)(F)F)NC1c1cccc(F)c1 (centres undefined) | . | . | . | - | .
COc1cccc2cc3c(=O)n(-c4ccccc4)nc-3oc12 | - | - | - | - | 49.1
Cc1c(C(=O)Nc2nccs2)oc2c(Cl)cccc12 | - | - | - | - | 55
CCCCCCCCCCCCCCCC[n+]1ccccc1 | - | 54! | . | - | .
C=CCN1C(=O)[C@H](CC(=O)NCc2cccc(C(F)(F)F)c2)[C@@]2(C(=O)OCC)CCCC=C12 | . | . | . | - | .
Cc1csc2ncc(C(=O)NCc3ccccn3)c(=O)n12 | - | - | - | - | 47
Nc1cc(=O)n(Cc2ccccc2)c(=O)n1-c1ccc(Cl)cc1 | - | - | - | - | -
COc1ccc(/C=C/S(=O)(=O)NCc2ccccc2)c(CNC(=O)OC(C)(C)C)c1 | . | . | . | - | .
SMILES | TbMetRS inhib | H9c2 TAG inh | Efflux pump mplx | SMARCA2 act | AHR activator
Fc1ccc(Nc2nc(-c3ccncc3)nc3ccccc23)cc1 | - | - | - | - | 52.1
O=c1[nH]c(/C(Cl)=C/c2c(F)cccc2Cl)nc2cc(Cl)ccc12 | - | . | - | - | 58
O=C1C(Cl)=C(Nc2ccccc2O)C(=O)N1c1ccccc1 | - | - | - | - | 55.5
COc1ccc(OC)c(NC(=O)/C=C/c2ccccc2[N+](=O)[O-])c1 | - | . | - | - | 71
CCOC(=O)Cc1nc(N2CCN(C=O)CC2)c2c(C)c(C(=O)OCC)sc2n1 | . | . | . | - | .
COc1ccc2nc(NNC(=O)c3cc(=O)c4ccccc4o3)sc2c1 | - | - | - | - | 73
COC(=O)CC#C[C@@H](C)[C@H](NS(=O)(=O)c1ccc(C)cc1)C(C)(C)C | . | . | . | - | .
Cc1ccc(NC(=S)NNC(=O)CSc2nc3ccccc3c(=O)n2-c2ccc(Cl)cc2)cc1 | . | . | . | - | .
COc1ccc2[nH]c3c(Cl)ncnc3c2c1 | - | - | - | - | -
O=C(C1=NN[C@@H]2C(=O)N(c3cccc(F)c3)C(=O)[C@H]12)c1ccc2ccccc2n1 | - | . | - | - | 99
